Here are results for eleven compounds from ChEMBL document CHEMBL4680305, “Synthesis and biological evaluation of all possible inosine-mixed cyclic dinucleotides that activate different hSTING variants” (Bioorg Med Chem, 2021).

The structures appear in SMILES notation. Calls of active or inactive are those of the source. The rule behind the calls is not given here.

What is called Kd is the equilibrium constant for the complex coming apart. Low readings indicate tighter binding, high ones weaker binding.

The subject of the first experiment is HEK293T. The experiment can be described thus: Activation of human STING R232H mutant expressed in HEK293T cells assessed as increase IFN-beta activity at 5 uM […] by dual-luciferase reporter gene assay. The conditions noted are these: filed as activator. Format: cell-based. Summed up:
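HEK293T cells were co-transfected using polyjet with pcDNA3.1-hSTING R232H (50 ng), pGL3-IFNβ firefly reporter (400 ng) and pGL4.74-Rluc-TK (50 ng). After 24 h, cells were stimulated with 5 µM CDN for 30 min in digitonin buffer (10 µg/mL digitonin, 1 mM ATP, 0.1 mM GTP, HEPES/KCl/MgCl2), then put back in normal medium. Lysates were taken 12 h later for dual-luciferase readout; mean ± s.e.m., n = 5.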
Background: In a reporter assay the amount or activity of a reporter protein is the signal.
Turning to `Nc1ncnc2c1ncn2[C@@H]1O[C@@H]2COP(=O)(O)O[C@@H]3[C@H](O)[C@@H](COP(=O)(O)O[C@H]2[C@H]1O)O[C@H]3n1cnc2c(=O)[nH]cnc21`, the outcome was Active.

With `Nc1ccn([C@@H]2O[C@@H]3COP(=O)(O)O[C@H]4[C@@H](O)[C@H](n5cnc6c(=O)[nH]cnc65)O[C@@H]4COP(=O)(O)O[C@@H]2[C@@H]3O)c(=O)n1`, the outcome was Active.

In the case of `Nc1nc2c(ncn2[C@@H]2O[C@@H]3COP(=O)(O)O[C@@H]4[C@H](O)[C@@H](COP(=O)(O)O[C@@H]2[C@@H]3O)O[C@H]4n2cnc3c(=O)[nH]cnc32)c(=O)[nH]1`, the outcome was Active.

Regarding `Nc1ncnc2c1ncn2[C@@H]1O[C@@H]2COP(=O)(O)O[C@H]3[C@@H](O)[C@H](n4cnc5c(O)ncnc54)O[C@@H]3COP(=O)(O)O[C@@H]1[C@@H]2O`, the result was Active.

As for `Nc1ccn([C@@H]2O[C@@H]3COP(=O)(O)O[C@@H]4[C@H](O)[C@@H](COP(=O)(O)O[C@@H]2[C@@H]3O)O[C@H]4n2cnc3c(=O)[nH]cnc32)c(=O)n1`, the result was Active.

With `O=c1ccn([C@@H]2O[C@@H]3COP(=O)(O)O[C@@H]4[C@H](O)[C@@H](COP(=O)(O)O[C@@H]2[C@@H]3O)O[C@H]4n2cnc3c(=O)[nH]cnc32)c(=O)[nH]1`, the result was Active.

Take `O=c1[nH]cnc2c1ncn2[C@@H]1O[C@@H]2COP(=O)(O)O[C@@H]3[C@H](O)[C@@H](COP(=O)(O)O[C@H]2[C@H]1O)O[C@H]3n1cnc2c(=O)[nH]cnc21`: the result was Active.

As to `O=c1[nH]cnc2c1ncn2[C@@H]1O[C@@H]2COP(=O)(O)O[C@@H]3[C@H](O)[C@@H](COP(=O)(O)O[C@@H]1[C@@H]2O)O[C@H]3n1cnc2c(=O)[nH]cnc21`, the outcome was Active.

For `Nc1ncnc2c1ncn2[C@@H]1O[C@@H]2COP(=O)(O)O[C@@H]3[C@H](O)[C@@H](COP(=O)(O)O[C@@H]1[C@@H]2O)O[C@H]3n1cnc2c(O)ncnc21`, the result was Active.

For a further experiment, the target named is Stimulator of interferon genes protein (Homo sapiens, UniProt Q86WV6). The experiment can be described thus: Binding affinity to wild-type human STING-CTD (139-379) expressed in Escherichia coli BL21(D Escherichia ) cells by isothermal titration calorimetry.
Sequence of Stimulator of interferon genes protein (Q86WV6 whole entry): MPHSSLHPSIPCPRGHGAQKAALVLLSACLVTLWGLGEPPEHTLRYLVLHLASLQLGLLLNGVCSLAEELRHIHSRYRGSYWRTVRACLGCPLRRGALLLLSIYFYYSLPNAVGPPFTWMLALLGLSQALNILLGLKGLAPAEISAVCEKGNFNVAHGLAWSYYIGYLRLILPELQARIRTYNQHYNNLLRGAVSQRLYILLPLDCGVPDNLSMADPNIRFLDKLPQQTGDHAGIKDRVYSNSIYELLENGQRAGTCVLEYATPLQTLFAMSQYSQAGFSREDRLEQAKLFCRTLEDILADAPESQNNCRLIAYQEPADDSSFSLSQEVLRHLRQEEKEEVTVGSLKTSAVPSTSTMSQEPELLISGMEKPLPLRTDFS
Details: not given
In turn, `O=c1[nH]cnc2c1ncn2[C@@H]1O[C@@H]2COP(=O)(O)O[C@H]3[C@@H](O)[C@H](n4cnc5c(=O)[nH]cnc54)O[C@@H]3COP(=O)(O)O[C@H]2[C@H]1O` yielded a dissociation constant Kd of 19.5 µM.

Tested on in a further experiment: not listed separately
The experiment can be described thus: Stability of compound in presence of 20% FBS.
Details: not given
Summed up: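 CDN at 0.1 µg/µL was incubated at 37 °C in 20% FBS with 20 mM PBS pH 7.4 and 5 mM MgCl2, against a water control. Aliquots taken at various time points were quenched with EDTA pH 8.0 and centrifuged. They were analysed by HPLC with UV at 254 nm, using 10 mM TEAA/MeCN mobile phase at 25 °C.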
For `Nc1ncnc2c1ncn2[C@@H]1O[C@@H]2COP(=O)(O)O[C@H]3[C@@H](O)[C@H](n4cnc5c(O)ncnc54)O[C@@H]3COP(=O)(O)O[C@H]2[C@H]1O`, the Stability entry is reported as “Stable”.
